Laboratory results reported in ChEMBL document CHEMBL1687796, “Synthesis and spectrum of the neoglycoside ACHN-490” (2010).

Key:
[1] = system: Staphylococcus epidermidis; assay: Antibacterial activity against aminoglycoside-resistant Staphylococcus epidermidis expressing APH(3')-3 by broth microdilution method; type: functional
[2] = system: Klebsiella pneumoniae; assay: Antibacterial activity against aminoglycoside-resistant Klebsiella pneumoniae expressing AAC(3)-2 by broth microdilution method; type: functional
Outline: (§1)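 Clinical aminoglycoside-resistant isolates were each carrying a single aminoglycoside-modifying enzyme. […] MICs were determined by CLSI broth microdilution.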

[3] = system: Acinetobacter sp.; assay: Antibacterial activity against Acinetobacter spp. by broth microdilution method; type: functional
Outline: (§2)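 MICs were determined by CLSI broth microdilution against clinical isolate panels that included aminoglycoside-resistant isolates. […] MIC90 was derived per group and not calculated when n was <10. Imipenem, ceftobiprole, ciprofloxacin and tigecycline MICs were also determined for the resistant isolates.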

[4] = system: Acinetobacter baumannii; assay: Antibacterial activity against aminoglycoside-susceptible Acinetobacter baumannii by broth microdilution method; type: functional
[5] = system: Escherichia coli; assay: Antibacterial activity against aminoglycoside-resistant Escherichia coli expressing armA methylase by broth microdilution method; type: functional
Outline: (§3)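 MICs were measured by broth microdilution following CLSI guidance. The strains formed a 25-strain screening panel with diverse aminoglycoside resistance mechanisms. The panel included Gram-negative and S. aureus strains carrying key aminoglycoside-modifying enzymes, strains with altered permeability or efflux, and an armA ribosomal methyltransferase strain.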

[6] = system: Pseudomonas aeruginosa; assay: Antibacterial activity against aminoglycoside-resistant Pseudomonas aeruginosa expressing AAC(6')-2 by broth microdilution method; type: functional; outline: as §1
[7] = system: Escherichia coli; assay: Antibacterial activity against Escherichia coli ATCC 25922 by broth microdilution method; type: functional; outline: as §3
[8] = system: Staphylococcus aureus; assay: microbe, parasite or virus in culture; details: ATCC 29213
[9] = system: Pluralibacter gergoviae; assay: Antibacterial activity against aminoglycoside-resistant Enterobacter gergoviae expressing ANT(2'')-I by broth microdilution method
[10] = system: Enterobacter cloacae; assay: Antibacterial activity against aminoglycoside-resistant Enterobacter cloacae expressing ANT(2'')-I by broth microdilution method
[11] = system: Pseudomonas aeruginosa; assay: Antibacterial activity against Pseudomonas aeruginosa expressing AAC(3)-1 by broth microdilution method; type: functional
[12] = system: Escherichia coli; assay: Antibacterial activity against aminoglycoside-resistant Escherichia coli expressing AAC(3)-IVa by broth microdilution method
[13] = system: Pseudomonas aeruginosa; assay: Antibacterial activity against Pseudomonas aeruginosa expressing mexXY operon by broth microdilution method; type: functional; outline: as §3
[14] = system: Citrobacter; assay: Antibacterial activity against Citrobacter spp. by broth microdilution method; type: functional; outline: as §2
[15] = system: Escherichia coli; assay: Antibacterial activity against aminoglycoside-resistant Escherichia coli expressing AAC(3)-4 by broth microdilution method; type: functional; outline: as §1
[16] = system: Klebsiella oxytoca; assay: Antibacterial activity against aminoglycoside-resistant Klebsiella oxytoca expressing AAC(3)-2 by broth microdilution method; type: functional; outline: as §1
[17] = system: Acinetobacter baumannii; assay: Antibacterial activity against aminoglycoside-resistant Acinetobacter baumannii expressing APH(3')-6 by broth microdilution method; type: functional; outline: as §1
[18] = system: Enterobacter sp.; assay: Antibacterial activity against Enterobacter spp. by broth microdilution method; type: functional; outline: as §2
[19] = system: Staphylococcus aureus; assay: microbe, parasite or virus in culture
[20] = system: Klebsiella pneumoniae; assay: Antibacterial activity against aminoglycoside-resistant Klebsiella pneumoniae expressing AAC(6')-1 by broth microdilution method; type: functional; outline: as §1
[21] = system: Klebsiella pneumoniae; assay: Antibacterial activity against aminoglycoside-resistant Klebsiella pneumoniae expressing AAC(3)-4 by broth microdilution method; type: functional; outline: as §1
[22] = system: Pseudomonas aeruginosa; assay: Antibacterial activity against Pseudomonas aeruginosa by broth microdilution method; type: functional; outline: as §2
[23] = system: Pseudomonas aeruginosa; assay: Antibacterial activity against Pseudomonas aeruginosa expressing ANT(4')-2 by broth microdilution method; type: functional; outline: as §3
[24] = system: Klebsiella pneumoniae; assay: Antibacterial activity against aminoglycoside-resistant Klebsiella pneumoniae expressing ANT(2'')-I by broth microdilution method
[25] = system: Klebsiella pneumoniae; assay: Antibacterial activity against aminoglycoside-resistant Klebsiella pneumoniae expressing AAC(3)-1 by broth microdilution method; type: functional; outline: as §1
[26] = system: Acinetobacter; assay: Antibacterial activity against aminoglycoside-resistant Acinetobacter spp. expressing APH(3')-6 by broth microdilution method; type: functional; outline: as §1
[27] = system: Escherichia coli; assay: Antibacterial activity against aminoglycoside-resistant Escherichia coli expressing ANT(2'')-I by broth microdilution method
[28] = system: Escherichia coli; assay: Antibacterial activity against aminoglycoside-resistant Escherichia coli expressing ANT(6')-1 by broth microdilution method; type: functional; outline: as §1
[29] = system: Escherichia coli; assay: Antibacterial activity against aminoglycoside-resistant Escherichia coli expressing AAC(3)-2 by broth microdilution method; type: functional; outline: as §1
[30] = system: Klebsiella aerogenes; assay: Antibacterial activity against aminoglycoside-resistant Enterobacter aerogenes expressing AAC(3)-2 by broth microdilution method; type: functional; outline: as §1
[31] = system: Serratia liquefaciens; assay: Antibacterial activity against aminoglycoside-resistant Serratia liquefaciens expressing AAC(3)-2 by broth microdilution method; type: functional; outline: as §1
[32] = system: Acinetobacter baumannii; assay: Antibacterial activity against aminoglycoside-resistant Acinetobacter baumannii expressing […] by broth microdilution method; type: functional; outline: as §1
[33] = system: Citrobacter freundii; assay: Antibacterial activity against aminoglycoside-resistant Citrobacter freundii expressing AAC(6')-1 by broth microdilution method; type: functional; outline: as §1
[34] = system: Citrobacter freundii; assay: Antibacterial activity against aminoglycoside-resistant Citrobacter freundii expressing AAC(3)-2 by broth microdilution method; type: functional; outline: as §1
[35] = system: Serratia marcescens; assay: Antibacterial activity against aminoglycoside-resistant Serratia marcescens expressing ANT(2'')-I by broth microdilution method
[36] = system: Escherichia coli; assay: Antibacterial activity against aminoglycoside-resistant Escherichia coli expressing ANT(2'')-1 by broth microdilution method; type: functional; outline: as §1
[37] = system: Providencia stuartii; assay: Antibacterial activity against aminoglycoside-resistant Providencia stuartii expressing AAC(2')-1 by broth microdilution method
[38] = Antibacterial activity against indole positive Proteae by broth microdilution method; type: functional; outline: as §2
[39] = system: Acinetobacter calcoaceticus; assay: Antibacterial activity against aminoglycoside-resistant Acinetobacter calcoaceticus expressing AAC(6')-1 by broth microdilution method; type: functional; outline: as §1
[40] = system: Staphylococcus sp.; assay: Antibacterial activity against Staphylococcus spp. by broth microdilution method; type: functional; outline: as §2
[41] = system: Acinetobacter baumannii; assay: Antibacterial activity against aminoglycoside-resistant Acinetobacter baumannii expressing ANT(2'')-1 by broth microdilution method; type: functional; outline: as §1
[42] = system: Staphylococcus epidermidis; assay: Antibacterial activity against aminoglycoside-resistant Staphylococcus epidermidis expressing APH(2'') + AAC(6')-1 by broth microdilution method; type: functional; outline: as §1
[43] = system: Escherichia coli; assay: Antibacterial activity against aminoglycoside-resistant Escherichia coli expressing AAC(6')-1 by broth microdilution method; type: functional; outline: as §1
[44] = system: Pseudomonas aeruginosa; assay: Antibacterial activity against aminoglycoside-resistant Pseudomonas aeruginosa expressing ANT(2'')-1 by broth microdilution method; type: functional; outline: as §1
[45] = system: Pseudomonas aeruginosa; assay: Antibacterial activity against Pseudomonas aeruginosa ATCC 27853 by broth microdilution method; type: functional
[46] = system: Enterobacter cloacae; assay: Antibacterial activity against aminoglycoside-resistant Enterobacter cloacae expressing AAC(3)-2 by broth microdilution method; type: functional; outline: as §1
[47] = system: Pseudomonas aeruginosa; assay: Antibacterial activity against efflux pump deficient Pseudomonas aeruginosa by broth microdilution method; type: functional
[48] = system: Escherichia coli; assay: Antibacterial activity against aminoglycoside-resistant Escherichia coli expressing APH(3')-1b by broth microdilution method

NCC[C@H](O)C(=O)N[C@@H]1C[C@H](N)[C@@H](O[C@H]2O[C@H](CN)[C@@H](O)[C@H](O)[C@H]2O)[C@H](O)[C@H]1O[C@H]1O[C@H](CO)[C@@H](O)[C@H](N)[C@H]1O [AMIKACIN]
2 µg/mL: MIC [4] | MIC [7] | MIC [9] | MIC [10] | MIC [15] | MIC [19] | MIC [21] | MIC [24] | MIC [27] | MIC [35] | MIC [45]
16 µg/mL: MIC50 [22] | MIC50 [40] | MIC [41]
32 µg/mL: MIC50 [14] | MIC [23] | MIC [28] | MIC [39]
30 µg/mL: MIC [20] | MIC [33] | MIC [43]
14 µg/mL: MIC [6]
> 64 µg/mL: MIC50 [3] | MIC90 [3] | MIC [5] | MIC [17] | MIC90 [22] | MIC [26] | MIC90 [40]
18 µg/mL: MIC [42]
8 µg/mL: MIC50 [18] | MIC [37] | MIC50 [38] | MIC [44]
64 µg/mL: MIC90 [18]
4 µg/mL: MIC [1] | MIC [2] | MIC [8] | MIC [11] | MIC [12] | MIC [13] | MIC [16] | MIC [25] | MIC [29] | MIC [30] | MIC [31] | MIC [32] | MIC [34] | MIC [36] | MIC [46]
0.5 µg/mL: MIC [47] | MIC [48]

CN[C@@H]1[C@@H](O)[C@@H](O[C@@H]2[C@@H](O)[C@H](O[C@H]3OC(CNCCO)=CC[C@H]3N)[C@@H](N)C[C@H]2NC(=O)[C@@H](O)CCN)OC[C@]1(C)O [PLAZOMICIN]
0.5 µg/mL: MIC50 [14] | MIC50 [18] | MIC [19]
0.25 µg/mL: MIC [28] | MIC [48]
4 µg/mL: MIC [4] | MIC [23] | MIC [32]
3 µg/mL: MIC [17] | MIC [44]
16 µg/mL: MIC50 [3]
2 µg/mL: MIC [39] | MIC90 [40] | MIC [41] | MIC [45]
32 µg/mL: MIC90 [3]
1 µg/mL: MIC [1] | MIC [2] | MIC [7] | MIC [8] | MIC [9] | MIC [10] | MIC [12] | MIC [15] | MIC [16] | MIC90 [18] | MIC [20] | MIC [21] | MIC [24] | MIC [25] | MIC [26] | MIC [27] | MIC [29] | MIC [30] | MIC [31] | MIC [33] | MIC [34] | MIC [35] | MIC [36] | MIC50 [40] | MIC [42] | MIC [43] | MIC [46]
64 µg/mL: MIC90 [22]
8 µg/mL: MIC [11] | MIC [13] | MIC50 [22] | MIC50 [38]
> 64 µg/mL: MIC [5] | MIC [37]
0.125 µg/mL: MIC [47]
6 µg/mL: MIC [6]
